pEC50, pIC50: −log10 of the molar value. Active and inactive are the calls of the source. No cut-off for these calls is given here.
Tests used:
MT2 = test: Cytotoxicity against human MT2 cells after 4 days by XTT assay; format: cell-based; conditions: mt2, 96 h
How it was run: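 XTT assay: MT-2 cells (5 × 10⁵/mL) incubated with compound at graded concentrations at 37 °C for 4 days. XTT (1 mg/mL) containing 0.02 μM PMS then added, and A450 read after 4 h. CC50 calculated.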

[1] = Selectivity index, ratio of CC50 for human MT2 cells to EC50 for HIV1 3B; format: toxicity, cell-based; conditions: read-out: Ratio CC50/EC50
[2] = Inhibition of HIV1 3B gp41 six-helix bundle formation after 30 mins by sandwich ELISA
[3] = test system: Human immunodeficiency virus 1; test: Antiviral activity against HIV1 3B in human MT2 cells assessed as inhibition of p24 antigen level after 4 days by ELISA; format: functional, organism-based; conditions: Human immunodeficiency virus 1, 3B, MT2, 96 h
How it was run: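 Medium then replaced without compound. Day 4 post-infection, supernatants lysed with 5% Triton X-100; p24 measured by sandwich ELISA with HIVIG capture, anti-p24 mAb, TMB, A450, and a recombinant p24 standard curve. Triplicates; EC50 calculated from percent inhibition.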

[4] = test system: Human immunodeficiency virus 1; test: Antiviral activity against HIV1 3B in human MT2 cells assessed as reduction of virus-induced cytopathogenicity; format: functional, organism-based

Compound | CC50 (MT2) | selectivity ratio [1] | pIC50 [2] | pEC50 [3] | Activity [4]
Cc1ccc(C)n1-c1ccc(C(=O)O)cc1 | 136 µM | 0.78 | 3.72 | 3.76 | 
O=C(O)c1cccc(-c2noc(C(F)(F)F)n2)c1 | > 400 µM |  | < 3.00 | < 3.40 | 
Nc1nnc(-c2ccc(C(=O)O)cc2)s1 | > 400 µM |  | < 3.00 | < 3.40 | 
O=C(O)c1ccc(-n2cccc2)cc1O | 443 µM | 5.42 | 4.15 | 4.09 | 
COC(=O)c1ccc(-c2noc(CSC#N)n2)cc1 | 43.7 µM | 3.99 | 3.77 | 4.96 | 
O=C1CSC(=S)N1c1cccc(C(F)(F)F)c1 | 85.4 µM | 0.74 | < 3.00 | 3.94 | 
N#CSCc1nc(-c2ccc(C(=O)O)cc2)no1 | 383 µM | 5.64 | 3.75 | 4.17 | 
COC(=O)c1ccc(-n2c(C)ccc2C)cc1O | 88.9 µM | 1.5 | 3.54 | 4.23 | 
O=C(O)c1ccc(N2C(=O)C=CC2=O)cc1O | > 400 µM |  | < 3.00 | < 3.40 | 
COC(=O)c1ccc(-c2noc(CBr)n2)cc1 | 32.7 µM | 0.37 | < 3.47 | 4.06 | 
O=C(O)c1ccc(-c2noc(CBr)n2)cc1 | 81.9 µM | 0.64 | < 3.45 | 3.90 | 
Cc1ccc(C)n1-c1ccc(Cl)cc1C(=O)O |  |  | 4.22 | 5.07 | 
c1cc(-c2nnn[nH]2)cc(-n2cccc2)c1 | 436 µM | 10.6 | 3.65 | 4.39 | 
O=C(O)c1ccc(N2C(=O)C=CC2=O)cc1 | > 400 µM | > 1.95 | < 3.00 | 3.69 | 
O=C(O)c1cc(N2C(=O)CSC2=S)ccc1O | 152 µM | 0.92 | < 3.00 | 3.78 | 
O=C(O)c1cc(-n2cccc2)ccc1O |  |  | 4.31 | 5.02 | 
O=C(O)c1ccc(N2C(=O)CSC2=S)cc1 | 143 µM | 0.56 | < 3.00 | 3.59 | 
O=C(O)c1ccc(-c2noc(CCl)n2)cc1 | 64 µM | 16.4 | < 3.38 | 5.41 | 
O=C(O)c1cccc(-c2noc(CCl)n2)c1 | 64.9 µM | 1.12 | 3.46 | 4.24 | 
Cc1ccc(C)n1-c1cccc(C(=O)O)c1 | 88.4 µM | 7.49 | 4.37 | 4.93 | 

Compound | CC50 (MT2) | selectivity ratio [1] | pIC50 [2] | pEC50 [3] | Activity [4]
O=C(O)c1cccc(N2C(=O)CSC2=S)c1 | 165 µM | 0.81 | < 3.00 | 3.69 | 
O=C(O)c1cc(-n2cccc2)ccc1Cl | 336 µM |  | 4.23 |  | 
COC(=O)c1ccc(-c2noc(CCl)n2)cc1 | 14.2 µM | 0.34 | < 3.40 | 4.38 | 
O=C(O)c1ccc(-n2cccc2)cc1 |  |  | 3.89 | 4.16 | 
O=C(O)c1cc(N2C(=O)CSC2=S)ccc1Cl | 155 µM | 0.87 | < 3.00 | 3.75 | 
COC(=O)c1ccc(N2C(=O)C=CC2=O)cc1O | 66.2 µM | 1.68 | 4.00 | 4.40 | 
Cc1ccc(C)n1-c1ccc(S(N)(=O)=O)cc1 | 117 µM | 1.18 | 3.74 | 4.00 | 
O=C(O)Cc1ccc(-n2cccc2)cc1 |  |  |  | 3.43 | 
O=C(O)c1ccc(-c2noc(CO)n2)cc1 | 455 µM | 2.98 | 4.58 | 3.82 | 
CCOC(=O)c1ccc(-c2noc(CO)n2)cc1 | 385 µM | 1.03 | 3.75 | 3.43 | 
COc1ccc(N2C(=O)CSC2=S)cc1 | 89.6 µM | 1.41 | < 3.00 | 4.20 | 
Cc1ccc(C)n1-c1ccc(O)c(C(=O)O)c1 | 133 µM |  | 4.43 | 6.16 | Active
Cc1ccc(C)n1-c1ccc(CC(=O)O)cc1 | 204 µM | 97.1 | 3.65 | 5.68 | 
O=C1CSC(=S)N1c1ccc(O)cc1 | 84.9 µM | 2.38 | < 3.00 | 4.45 | 
O=C(O)c1ccc(Cn2cccc2)cc1 |  |  | 3.80 | 4.19 | 
COC(=O)c1ccc(-n2cccc2)cc1O | 379 µM | 10.7 |  | 4.45 | 
Cc1ccc(C)n1-c1ccc(Cl)c(C(=O)O)c1 | 211 µM | 139 | 4.10 | 5.82 | 
Cc1ccc(C)n1-c1cccc(-c2nnn[nH]2)c1 | 249 µM | 32.4 | 4.59 | 5.11 | 
O=C(O)c1ccc(-c2noc(C(F)(F)F)n2)cc1 | 82.2 µM | 26.9 | 3.65 | 5.51 | 
O=C(O)c1cccc(-n2cccc2)c1 | 302 µM | 6.74 | 3.68 | 4.35 | 
